Data on two compounds can be found in ChEMBL document CHEMBL1121953, “Carbon-7 substituted actinomycin D analogues as improved antitumor agents: synthesis and DNA-binding and biological properties” (J Med Chem, 1982).

Converted amounts (≈) assume the structure as drawn. *1 amine or outer side, *2 acyl side, *3 side chain or, on linkers, in order; H or OH if unused. Where a SMILES comes first, the peptide text is derived from it. Bridges are numbered along the chain shown (N, C = ends). Roman numbers before positions name the chains, in order. [ ]: non-standard residue; d: D form. Actinocin(9to1) = Cc1c2oc3c(C)ccc(C(=O)[*:1])c3nc-2c(C(=O)[*:2])c(N)c1=O; NMeV = CN[C@H](C(=O)O)C(C)C; Sar = CNCC(=O)O

Data set [1] concerns P388. Briefly: Antitumor activity against P-388 lymphocytic leukemia in CDF1 hybrid male mice measured as percent increase in lifespan( 1.8 mg/kg),ip. Type of data set: functional. The conditions noted are these: Mus musculus. In outline: (§1)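 Male CDF1 mice (18-23 g) were inoculated ip with 10⁶ P-388 cells on day 0. Drug was given ip in 10% dimethyl sulfoxide-saline on days 1, 5 and 9. Test solutions were kept at 0-4 °C, protected from light, and checked periodically for stability and homogeneity by TLC and HPLC. Read-out was survival, median survival time, increase in life span and tumor-free cures per 7 animals.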

Data set [2] deals with P388. Briefly: Number of mice with P-388 lymphocytic leukemia cured( 1.2 mg/kg),ip; 0/7. Type of data set: functional, Mus musculus. The procedure, abridged: as §1
Data set [3] has as its system P388. Briefly: Antitumor activity against P-388 lymphocytic leukemia in CDF1 hybrid male mice measured as median survival time ( 0.15 mg/kg),ip. It counts as functional, Mus musculus. In outline:
as §1

Data set [4] concerns P388. Nature of the data set: Number of mice with P-388 lymphocytic leukemia cured( 0.3 mg/kg),ip; 2/7. It counts as functional, Mus musculus. The procedure, abridged: as §1
Data set [5] has as its system P388. Briefly: Antitumor activity against P-388 lymphocytic leukemia in CDF1 hybrid male mice measured as median survival time ( 0.6 mg/kg),ip. It counts as functional, Mus musculus. In outline: as §1
The test system of data set [6] is P388. Briefly: Maximum tolerated dose was determined compared to 7-(2,3-Epoxypropoxy)-actinomycin D against P-388 leukemia in mice(4 days). It counts as functional, Mus musculus. In outline: (§2)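 Tumor-free male CDF1 mice (18-23 g) received a broad dose range ip in 10% dimethyl sulfoxide-saline, either on days 1, 5, 9 (three injections) or on 4 successive days (qd 1-4). Deaths were recorded over 21 days. MTD was the dose lethal to 10% (LD10), taken from a plot of log dose vs percent mortality. Average of two experiments.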

The test system of data set [7] is P388. Briefly: Antitumor activity against P-388 lymphocytic leukemia in CDF1 hybrid male mice measured as median survival time ( 1.2 mg/kg),ip. Type of data set: functional, Mus musculus. In outline: as §1
Data set [8] concerns P388. Nature of the data set: Antitumor activity against P-388 lymphocytic leukemia in CDF1 hybrid male mice measured as median survival time ( 1.8 mg/kg),ip. It counts as functional, Mus musculus. In outline: as §1
The test system of data set [9] is P388. Briefly: Minimum effective dose was determined compared to 7-(2,3-Epoxypropoxy)-actinomycin D against P-388 leukemia in mice(4 days). It counts as functional, Mus musculus. The procedure, abridged: (§3)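 MED was the dose (mg/kg) giving a 40% increase in life span over control in mice bearing ip P-388 leukemia. Drug was given ip in 10% dimethyl sulfoxide-saline on a q4d 1, 5, 9 (three injections) or qd 1-4 (four injections) schedule.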

Data set [10] relates to P388. Briefly: Antitumor activity against P-388 lymphocytic leukemia in CDF1 hybrid male mice measured as percent increase in lifespan(0.6 mg/kg),ip. It counts as functional, Mus musculus. In outline:
as §1

Data set [11] has as its system P388. Nature of the data set: Antitumor activity against P-388 lymphocytic leukemia in CDF1 hybrid male mice measured as percent increase in lifespan( 1.2 mg/kg),ip. The conditions noted are these: Mus musculus. Type of data set: functional. The procedure, abridged:
as §1

Data set [12] relates to P388. Briefly: Antitumor activity against P-388 lymphocytic leukemia in CDF1 hybrid male mice measured as median survival time ( 0.3 mg/kg),ip. It counts as functional, Mus musculus. The procedure, abridged: as §1
In data set [13] the test system is P388. Nature of the data set: Antitumor activity against P-388 lymphocytic leukemia in CDF1 hybrid male mice measured as percent increase in lifespan(0.3 mg/kg),ip. Type of data set: functional, Mus musculus. The procedure, abridged:
as §1

Data set [14] has as its system P388. Nature of the data set: Number of mice with P-388 lymphocytic leukemia cured( 0.15 mg/kg),ip.; 0/7. It counts as functional, Mus musculus. The procedure, abridged:
as §1

Data set [15] concerns P388. Nature of the data set: Minimum effective dose was determined compared to 7-(2,3-Epoxypropoxy)-actinomycin D against P-388 leukemia in mice(3 days). It counts as functional, Mus musculus. Further details: unit: mg/kg. The procedure, abridged: as §3
The subject of data set [16] is P388. Briefly: Maximum tolerated dose was determined compared to 7-(2,3-Epoxypropoxy)-actinomycin D against P-388 leukemia in mice(3 days). Type of data set: functional, Mus musculus. The procedure, abridged:
as §2

The species entered for the next data set is Homo sapiens. Nature of the data set: In vitro growth inhibitory activity against human lymphoblastic leukemia cells. Type of data set: functional. The conditions noted are these: read-out: ID50 (the source's name). In outline: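 CCRF-CEM human lymphoblastic leukemia cells in log-phase growth; compounds dissolved in Me₂SO, final growth medium 1% Me₂SO.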

In data set [17] the test system is P388. Nature of the data set: Number of mice with P-388 lymphocytic leukemia cured.( 1.8 mg/kg),ip; 0/7. It counts as functional, Mus musculus.
Data set [18] deals with P388. Nature of the data set: Antitumor activity against P-388 lymphocytic leukemia in CDF1 hybrid male mice measured as percent increase in lifespan(0.15 mg/kg),ip. Type of data set: functional, Mus musculus. In outline:
as §1

In data set [19] the test system is P388. Nature of the data set: Number of mice with P-388 lymphocytic leukemia cured( 0.6 mg/kg),ip; 1/7. It counts as functional, Mus musculus. In outline: as §1
In data set [20] the test system is P388. Nature of the data set: Antitumor activity against P-388 lymphocytic leukemia in CDF1 hybrid male mice measured as percent increase in lifespan( 0.125 mg/kg),ip. It counts as functional. The settings on record: Mus musculus. In outline: as §1
For data set [21], the system named is P388. Nature of the data set: Antitumor activity against P-388 lymphocytic leukemia in CDF1 hybrid male mice measured as median survival time ( 0.375 mg/kg),ip. Type of data set: functional, Mus musculus. In outline: as §1
In data set [22] the test system is P388. Nature of the data set: Number of mice with P-388 lymphocytic leukemia cured.( 0.062 mg/kg),ip; 0/7. It counts as functional, Mus musculus.
The subject of data set [23] is P388. Briefly: Antitumor activity against P-388 lymphocytic leukemia in CDF1 hybrid male mice measured as percent increase in lifespan( 0.031 mg/kg),ip. The conditions noted are these: Mus musculus. Type of data set: functional. In outline:
as §1

Data set [24] in a line: Therapeutic Index measured as the MTD/MED ratio compared to that of compound 3. The conditions noted are these: read-out: Therapeutic index. The procedure, abridged:
(§4)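 Therapeutic index is MTD/MED, with ip dosing in 10% dimethyl sulfoxide-saline on a qd 1-4 or q4d 1, 5, 9 schedule. MED is the dose giving a 40% increase in life span over control in P-388-bearing mice. MTD is the LD10 in tumor-free male CDF1 mice (18-23 g) over 21 days, read from a log dose vs. percent mortality plot and averaged over 2-3 experiments.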

Data set [25] has as its system P388. Briefly: Antitumor activity against P-388 lymphocytic leukemia in CDF1 hybrid male mice measured as median survival time (0.062 mg/kg),ip. Type of data set: functional, Mus musculus. The procedure, abridged: as §1
A short description of data set [26]: In vitro growth inhibitory activity for effect on melting temperature of DNA was determined. In outline: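 DNA thermal denaturation; ΔTm = Tm of DNA-drug complex minus Tm of DNA. Drug 1.4×10⁻⁴ M, DNA (P) 1.4×10⁻³ M in 0.01 M phosphate buffer pH 7.0 with 5×10⁻³ M EDTA and 5% dimethyl sulfoxide.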
For data set [27], the system named is P388. Briefly: Antitumor activity against P-388 lymphocytic leukemia in CDF1 hybrid male mice measured as median survival time (0.25 mg/kg),ip. It counts as functional, Mus musculus. In outline:
as §1

For data set [28], the system named is P388. Briefly: Number of mice with P-388 lymphocytic leukemia cured( 0.250 mg/kg),ip; 0/7. Type of data set: functional, Mus musculus. The conditions noted are these: dose 0.25 mg/kg.
In data set [29] the test system is P388. Briefly: Number of mice with P-388 lymphocytic leukemia cured( 0.031 mg/kg),ip; 0/7. Type of data set: functional, Mus musculus.
Data set [30] deals with P388. Briefly: Antitumor activity against P-388 lymphocytic leukemia in CDF1 hybrid male mice measured as percent increase in lifespan( 0.250 mg/kg),ip. It counts as functional. The settings on record: Mus musculus. The procedure, abridged: as §1
The subject of data set [31] is P388. Nature of the data set: Antitumor activity against P-388 lymphocytic leukemia in CDF1 hybrid male mice measured as percent increase in lifespan(0.062 mg/kg),ip. Type of data set: functional, Mus musculus. In outline:
as §1

Data set [32] deals with P388. Briefly: Antitumor activity against P-388 lymphocytic leukemia in CDF1 hybrid male mice measured as median survival time (0.031 mg/kg),ip. It counts as functional, Mus musculus. In outline:
as §1

The test system of data set [33] is P388. Briefly: Number of mice with P-388 lymphocytic leukemia cured( 0.125 mg/kg),ip.; 1/7. It counts as functional, Mus musculus.
A short description of data set [34]: Therapeutic Index measured as the MTD/MED ratio compared to that of compound 4. The settings on record: read-out: Therapeutic index. In outline:
as §4

Data set [35] has as its system P388. Nature of the data set: Antitumor activity against P-388 lymphocytic leukemia in CDF1 hybrid male mice measured as median survival time (0.125 mg/kg),ip. It counts as functional, Mus musculus. The procedure, abridged: as §1

Usually ILS stands for how much longer treated animals lived than controls. `Cc1c2oc3c(C)c(OCC(O)CO)cc(C(=O)N[C@@H]4C(=O)N[C@H](C(C)C)C(=O)N5CCC[C@H]5C(=O)N(C)CC(=O)N(C)[C@@H](C(C)C)C(=O)O[C@@H]4C)c3nc-2c(C(=O)N[C@@H]2C(=O)N[C@H](C(C)C)C(=O)N3CCC[C@H]3C(=O)N(C)CC(=O)N(C)[C@@H](C(C)C)C(=O)O[C@@H]2C)c(N)c1=O` (stereo partly specified) returned an increase in life span (ILS) at 1.8 mg/kg in the data set with P388 [1] of 36%. The Cure in the data set with P388 [2] is on record as 0; with P388 [4], 2; with P388 [14] it was 0; in the data set with P388 [17] it was 0; in the data set with P388 [19], 1. Further, the MST in the data set with P388 [3] worked out at 16 days; in the data set on P388 [5], 25 days; in the data set with P388 [7], 32 days; in the data set with P388 [8] it was 15 days; in the data set on P388 [12] it was 20 days. For the same compound, the figures for the MTD in the data set with P388 [6] and in the data set with P388 [16] were 1.4 and 1.8, respectively. The figures for the MED in the data set on P388 [9] and in the data set with P388 [15] were 0.125 and 0.15, respectively. For the same compound, the ILS was determined as 136% in the data set with P388 [10], 82% with P388 [13] and 45% in the data set on P388 [18]. The compound further gave an increase in lifespan (ILS) at 1.2 mg/kg in the data set on P388 [11] of 191%. Besides, in the data set filed under Homo sapiens, the IC50 worked out at 0.085 µg/mL (≈ 0.0632 µM).

In the data set with P388 [20], `Cc1c2oc3c(C)ccc(C(=O)N[C@@H]4C(=O)N[C@H](C(C)C)C(=O)N5CCC[C@H]5C(=O)N(C)CC(=O)N(C)[C@@H](C(C)C)C(=O)O[C@@H]4C)c3nc-2c(C(=O)N[C@@H]2C(=O)N[C@H](C(C)C)C(=O)N3CCC[C@H]3C(=O)N(C)CC(=O)N(C)[C@@H](C(C)C)C(=O)O[C@@H]2C)c(N)c1=O` [DACTINOMYCIN] (I: T[dV]P[Sar][NMeV] / II: T[dV]P[Sar][NMeV]; ester I:1-I:C, II:1-II:C; linker I:N-II:N via Actinocin(9to1)) showed an ILS at 0.125 mg/kg of 136%. The MST is 9 days in the data set on P388 [21]; 16 days with P388 [25]; 17 days with P388 [27]; 13 days in the data set on P388 [32]; 26 days with P388 [35]. Further, the MTD in the data set with P388 [6] amounted to 0.15; in the data set on P388 [16] it was 0.25. In addition, the Cure with P388 [22] came out at 0; in the data set on P388 [28], 0; with P388 [29], 0; in the data set on P388 [33], 1. In the data set on P388 [23], this compound registered an ILS at 0.031 mg/kg of 18%. For the same compound, the selectivity ratio in [24] came to 4; in data set [34], 3. Further, the MED in the data set with P388 [9] was 0.05; in the data set with P388 [15] it was 0.0625. The DNA melting temperature shift (ΔTm) in data set [26] was found to be 7.1 °C. Also, in the data set with P388 [30], the ILS at 0.25 mg/kg amounted to 55%. For the same compound, the ILS with P388 [31] turned out to be 45%. In addition, the IC50 in the data set listed under Homo sapiens was found to be 0.06 µg/mL (≈ 0.0478 µM).
